Experimental data gathered from unrelated publications.
Organism: Plasmodium falciparum
Read-out: parasite growth

With N=C(CC(O)c1cc2c(F)cc(F)cc2c2cc(C(F)(F)F)ccc12)Nc1ccc(-c2ccc(F)cc2)cc1 (stereo not shown) the IC50 was roughly 5 nM (ELISA; 3D7 DD2; blood stage).
For COc1cc(/C=C/c2cc(/C=C/c3ccc(O)c(OC)c3)n(-c3cccc([N+](=O)[O-])c3)n2)ccc1O, the EC50 was 16700 nM (K1; drug-resistant strain, blood stage).
N=C(CC(O)c1cc2c(F)cc(F)cc2c2cc(C(F)(F)F)ccc12)Nc1ccc(N2CCC(F)(F)CC2)cc1 (stereo not shown) has an IC50 of 33.6 nM (ELISA; 3D7; 72 h, blood stage).
With N=C(N)N/N=C/c1c(Cl)cccc1Cl the IC50 was 931 nM (K1; drug-resistant strain, blood stage).
For COc1cc(/C=C2\CC/C(=C\c3ccc(O)c(OC)c3)C2=O)ccc1O, the EC50 was 1470 nM (K1; drug-resistant strain, blood stage).
The IC50 of C[C@@H]1CC[C@H]2[C@@H](C)C(=O)O[C@@H]3O[C@@]4(C)CC[C@@H]1[C@]32OO4 is reported as 9.1 nM (DD2; 72 h, drug-resistant strain, blood stage).
The EC50 of COc1cc(/C=C/C(=O)C(=Cc2ccc([N+](=O)[O-])cc2)C(=O)/C=C/c2ccc(O)c(OC)c2)ccc1O is reported as 9100 nM (K1; drug-resistant strain, blood stage).
With C[C@@H]1CC[C@H]2[C@@H](C)C(=O)O[C@@H]3O[C@@]4(C)CC[C@@H]1[C@]32OO4 the IC50 was 19.5 nM (SYBR Green; 3D7; blood stage).
With N=C(CC(O)c1cc2c(F)cc(F)cc2c2cc(C(F)(F)F)ccc12)Nc1ccc(Br)c(F)c1 (stereo not shown) the IC50 was 5.3 nM (ELISA; 3D7; 72 h, blood stage).
CCN1CCN(Cc2ccc(Nc3nc4ccc(Oc5ccnc(NC(=O)C6CCN(C)CC6)c5)cc4n3C)cc2C(F)(F)F)CC1 gave an IC90 of 166 nM (flow cytometry; DD2; 72 h, blood stage).
N=C(CC(O)c1cc2c(F)cc(F)cc2c2cc(C(F)(F)F)ccc12)Nc1cc(F)c(F)c(F)c1 (stereo not shown) has an IC50 of 8.7 nM (ELISA; 3D7; 72 h, blood stage).
CO[C@H]1C[C@H](O[C@@H]2/C(C)=C/C[C@@H]3C[C@@H](C[C@]4(CC[C@H](C)[C@@H](C5CCCCC5)O4)O3)OC(=O)[C@@H]3C=C(C)/C(=N/O)[C@H]4OC/C(=C\C=C\[C@@H]2C)[C@]43O)O[C@@H](C)[C@@H]1O has an IC50 of 179 nM (DD2; drug-resistant strain, blood stage).
For COc1cc(/C=C2\CCC/C(=C\c3ccc(O)c(OC)c3)C2=O)ccc1O, the EC50 was 1300 nM (K1; drug-resistant strain, blood stage).
For CO[C@H]1/C=C/O[C@@]2(C)Oc3c(C)c(O)c4c(O)c(c(/C=N/N5CCN(C)CC5)c(O)c4c3C2=O)NC(=O)/C(C)=C\C=C\[C@H](C)[C@H](O)[C@@H](C)[C@@H](O)[C@@H](C)[C@H](OC(C)=O)[C@@H]1C, the IC50 was 33 nM (K1; drug-resistant strain, blood stage).
COc1cc(/C=C/C(=O)/C=C/c2ccc(O)c(OC)c2)ccc1O gave an EC50 of 2530 nM (K1; drug-resistant strain, blood stage).
The IC50 of CCCCCCCCNC(C)C(O)c1ccc(SC(C)C)cc1 (stereo not shown) is reported as 62.5 nM (DD2; drug-resistant strain, blood stage).
With Cc1cc(F)cc(C)c1NC(=N)CC(O)c1cc2c(F)cc(F)cc2c2cc(C(F)(F)F)ccc12 (stereo not shown) the IC50 was 11.6 nM (ELISA; 3D7; 72 h, blood stage).
CCN(CC)CCCC(C)Nc1ccnc2cc(Cl)ccc12 (stereo not shown) gave an IC50 of 91.2 nM (K1; drug-resistant strain).
For N=C(CC(O)c1cc2c(F)cc(F)cc2c2cc(C(F)(F)F)ccc12)Nc1cccc(F)c1 (stereo not shown), the IC50 was roughly 2 nM (ELISA; 3D7 DD2; blood stage).
